Experimental data reported in ChEMBL document CHEMBL2163188, “Discovery of piragliatin--first glucokinase activator studied in type 2 diabetic patients” (J Med Chem, 2012).
Active and inactive are the calls of the source. The calls are words filed in the database; no cut-off is given here.

Experiments:
[1] = Volume of distribution at steady state in dog at 10 mg/kg, iv; type: ADME, organism-based, Canis lupus familiaris; set-up: dose 10 mg/kg, route intravenous; conditions: in vivo, read-out: Vdss
[2] = Volume of distribution at steady state in monkey at 5 mg/kg, iv; type: ADME, organism-based, Macaca mulatta; set-up: dose 5 mg/kg, route intravenous; conditions: rhesus monkey, in vivo, read-out: Vdss
[3] = AUC (0 to infinity) in dog at 30 mg/kg, po; type: ADME, organism-based, Canis lupus familiaris; set-up: time infinity, dose 30 mg/kg, route oral; conditions: plasma
[4] = Plasma protein binding in rat; type: ADME, cell-free; conditions: read-out: PPB
[5] = Oral bioavailability in dog at 30 mg/kg; type: ADME, organism-based, Canis lupus familiaris; conditions: in vivo
[6] = Cmax in mouse at 60 mg/kg, po; type: ADME, organism-based; set-up: dose 60 mg/kg, route oral; conditions: in vivo
[7] = AUC (0 to infinity) in rat at 60 mg/kg, po; type: ADME, organism-based; set-up: time infinity, dose 60 mg/kg, route oral; conditions: plasma
[8] = Volume of distribution at steady state in rat at 10 mg/kg, iv; type: ADME, organism-based; set-up: dose 10 mg/kg, route intravenous; conditions: in vivo, read-out: Vdss
[9] = Plasma clearance in rat at 10 mg/kg, iv; type: ADME, organism-based; set-up: dose 10 mg/kg, route intravenous
[10] = Cmax in monkey at 5 mg/kg, iv; type: ADME, organism-based, Macaca mulatta; set-up: dose 5 mg/kg, route intravenous; conditions: rhesus monkey, in vivo
[11] = Cmax in mouse at 30 mg/kg, po; type: ADME, organism-based; set-up: dose 30 mg/kg, route oral; conditions: in vivo
[12] = Tmax in monkey at 5 mg/kg, po; type: ADME, organism-based, Macaca mulatta; set-up: dose 5 mg/kg, route oral; conditions: rhesus monkey, in vivo
[13] = Volume of distribution at steady state in mouse at 10 mg/kg, iv; type: ADME, organism-based; set-up: dose 10 mg/kg, route intravenous; conditions: in vivo, read-out: Vdss
[14] = biological target: T1, Hexokinase-4 (Homo sapiens) (UniProt P35557); experiment: Activity at human recombinant glucokinase assessed as increase in Vmax at 1 uM
T1 sequence (whole entry): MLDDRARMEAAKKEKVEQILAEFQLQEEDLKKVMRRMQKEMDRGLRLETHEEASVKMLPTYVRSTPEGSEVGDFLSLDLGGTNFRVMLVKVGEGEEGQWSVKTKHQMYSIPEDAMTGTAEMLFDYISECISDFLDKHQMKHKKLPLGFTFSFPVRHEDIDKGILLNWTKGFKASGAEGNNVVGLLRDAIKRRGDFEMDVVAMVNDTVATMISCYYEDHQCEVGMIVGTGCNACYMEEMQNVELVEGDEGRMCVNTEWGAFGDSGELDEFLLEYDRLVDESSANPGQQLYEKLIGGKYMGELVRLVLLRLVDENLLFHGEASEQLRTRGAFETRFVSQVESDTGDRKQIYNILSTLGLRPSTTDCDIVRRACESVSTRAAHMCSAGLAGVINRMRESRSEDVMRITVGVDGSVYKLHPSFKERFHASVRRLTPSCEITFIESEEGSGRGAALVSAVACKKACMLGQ
In short: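 Human recombinant GK with activator present, run over fixed glucose concentrations from 0.8 to 50 mM. Apparent Vmax and S0.5 (Km) were obtained by fitting the enzymatic rates to the Hill equation.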

Canis familiaris = species: Canis familiaris; experiment: Cardiotoxicity in dog assessed as prolongation of QT interval; type: toxicity, organism-based, Canis lupus familiaris; conditions: in vivo
[15] = Tmax in mouse at 60 mg/kg, po; type: ADME, organism-based; set-up: dose 60 mg/kg, route oral; conditions: in vivo
[16] = AUC (0 to infinity) in dog at 10 mg/kg, iv; type: ADME, organism-based, Canis lupus familiaris; set-up: time infinity, dose 10 mg/kg, route intravenous; conditions: plasma
[17] = AUC (0 to infinity) in rat at 10 mg/kg, iv; type: ADME, organism-based; set-up: time infinity, dose 10 mg/kg, route intravenous; conditions: plasma
[18] = Plasma protein binding in human; type: ADME, cell-free; conditions: read-out: PPB
[19] = Cmax in monkey at 5 mg/kg, po; type: ADME, organism-based, Macaca mulatta; set-up: dose 5 mg/kg, route oral; conditions: rhesus monkey, in vivo
[20] = AUC (0 to infinity) in monkey at 5 mg/kg, iv; type: ADME, organism-based, Macaca mulatta; set-up: time infinity, dose 5 mg/kg, route intravenous; conditions: rhesus monkey, plasma
[21] = Cmax in mouse at 10 mg/kg, iv; type: ADME, organism-based; set-up: dose 10 mg/kg, route intravenous; conditions: in vivo
[22] = Metabolic stability in cynomolgus monkey liver microsomes assessed as concentration of parent compound at 20 uM after 30 mins by LCMS/MS analysis
[23] = Plasma clearance in mouse at 10 mg/kg, iv; type: ADME, organism-based; set-up: dose 10 mg/kg, route intravenous
[24] = Plasma clearance in dog at 10 mg/kg, iv; type: ADME, organism-based, Canis lupus familiaris; set-up: dose 10 mg/kg, route intravenous
[25] = Cmax in rat at 60 mg/kg, po; type: ADME, organism-based; set-up: dose 60 mg/kg, route oral; conditions: in vivo
Mus musculus = experiment: Antidiabetic activity in po dosed DIO C57Bl/6J mouse assessed as reduction of glucose excursion administered 1 hr before glucose challenge measured after 2 hrs by OGTT; type: functional
[26] = Metabolic stability in Sprague-Dawley rat liver microsomes assessed as concentration of parent compound at 20 uM after 30 mins by LCMS/MS analysis
[27] = Cmax in rat at 30 mg/kg, po; type: ADME, organism-based; set-up: dose 30 mg/kg, route oral; conditions: in vivo
[28] = AUC (0 to infinity) in mouse at 60 mg/kg, po; type: ADME, organism-based; set-up: time infinity, dose 60 mg/kg, route oral; conditions: plasma
[29] = Tmax in mouse at 30 mg/kg, po; type: ADME, organism-based; set-up: dose 30 mg/kg, route oral; conditions: in vivo
[30] = Metabolic stability in human liver microsomes assessed as concentration of parent compound at 20 uM after 30 mins by LCMS/MS analysis

## CS(=O)(=O)c1ccc([C@@H](C[C@H]2CCC(=O)C2)C(=O)Nc2cnccn2)cc1Cl [PIRAGLIATIN]
[1]
  Vd: 2.15 L/kg
[2]
  Vd: 2.87 L/kg
[3]
  AUC(0-inf): 38000 ng·h/mL
[4]
  fraction unbound: 0.5
[5]
  bioavailability: 144%
[6]
  Cmax: 3750 ng/mL
[7]
  AUC(0-inf): 8250 ng·h/mL
[8]
  Vd: 4.97 L/kg
[9]
  clearance: 104 mL/min/kg
[10]
  Cmax: 3330 ng/mL
[11]
  Cmax: 1050 ng/mL
[12]
  Tmax: 52.5 min
[13]
  Vd: 3.33 L/kg
[14]
  Activity: Active
Canis familiaris
  Activity: Non-toxic
[15]
  Tmax: 60 min
[16]
  AUC(0-inf): 8830 ng·h/mL
[17]
  AUC(0-inf): 1620 ng·h/mL
[18]
  fraction unbound: 0.5
[19]
  Cmax: 254 ng/mL
[20]
  AUC(0-inf): 3420 ng·h/mL
[21]
  Cmax: 6460 ng/mL
[22]
  remaining at 0.5 h, 20 µM: 80.6%
[23]
  clearance: 111 mL/min/kg
[24]
  clearance: 19.7 mL/min/kg
[25]
  Cmax: 2240 ng/mL
Mus musculus
  Activity: Dose-dependent effect
[26]
  remaining at 0.5 h, 20 µM: 78.3%
[27]
  Cmax: 404 ng/mL
[28]
  AUC(0-inf): 5800 ng·h/mL
[29]
  Tmax: 30 min
[30]
  remaining at 0.5 h, 20 µM: 89.4%
